Data on one molecule can be found in ChEMBL document CHEMBL1136257, “New highly active taxoids from 9beta-dihydrobaccatin-9,10-acetals. Part 3” (Bioorg Med Chem Lett, 2003).

The nature of series [1]: Solubility in water using UV assay. Type of series: physicochemical.
Series [2] concerns PC-6. Nature of the series: Cytotoxic activity against human lung cancer PC-6 cell line. The series is classed as functional. An outline of the steps: (§1)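 Growth inhibition (IC50) of mouse leukemia P388 and human lung cancer PC-6 and PC-12 cells after 72 h continuous exposure to compound; IC50 taken as the concentration giving 50% growth inhibition.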
In series [3] the test system is Mus musculus. Put plainly: Mortality was determined in mice inoculated with B16 melanoma BL6 cells sc at a dose 100 mg/kg by intravenous administration; 0/6. Type of series: functional.
The subject of series [4] is Mus musculus. Nature of the series: Maximum rate of body weight loss was determined in mice inoculated with B16 melanoma BL6 cells sc at a dose 600 mg/kg by peroral administration. The series is classed as functional. The conditions noted are these: route oral. An outline of the steps:
(§2)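 On day 0, B16 melanoma BL6 cells (cultured line) were implanted subcutaneously into C57BL/6 mice, six per group. A single iv or oral dose was given on day 4, and body weight was followed. BWLmax (%) is the maximum rate of body weight loss; a value below 0 means no loss.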

The nature of series [5]: Solubility of compound in JP2 at pH 6.8 using UV assay. As to conditions: JP2, pH 6.8. The series is classed as physicochemical.
For series [6], the system named is PC-12. Nature of the series: Cytotoxic activity against human lung cancer PC-12 cell line.
Series [7] can be described thus: Solubility of compound in JP1 at pH 1.2 using UV assay. The conditions noted are these: JP1, pH 1.2. Type of series: physicochemical.
Series [8] deals with Mus musculus. Put plainly: Mean tumor weight was determined in mice inoculated with B16 melanoma BL6 cells sc at a dose 600 mg/kg po [IR (%) = (1-TWt/TWc)*100]. Type of series: functional. Summed up:
(§3)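 C57BL/6 mice (six per group) received subcutaneous B16 melanoma BL6 cells on day 0 and a single iv or oral dose on day 4. Tumors were excised and weighed on day 15. Inhibition rate IR (%) = (1 − mean treated tumor weight/mean control tumor weight) × 100.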

For series [9], the system named is Mus musculus. Put plainly: Maximum rate of body weight loss was determined in mice inoculated with B16 melanoma BL6 cells sc at a dose 100 mg/kg by intravenous administration. The series is classed as functional. An outline of the steps:
as §2

In series [10] the test system is Mus musculus. Nature of the series: Mean tumor weight was determined in mice inoculated with B16 melanoma BL6 cells sc at a dose 100 mg/kg iv [IR (%) = (1-TWt/TWc)*100]. Type of series: functional. An outline of the steps:
as §3

The subject of series [11] is Mus musculus. Put plainly: Mortality was determined in mice inoculated with B16 melanoma BL6 cells sc at a dose 600 mg/kg by peroral administration; 0/6. Type of series: functional. As to conditions: route oral.
For series [12], the system named is P388. Nature of the series: Cytotoxic activity against mouse leukemia P388 cell line. Type of series: functional. Summed up:
as §1

As a reminder, the solubility is how much of the substance goes into solution per volume. By GI50 is commonly meant the concentration that inhibits growth by half. Regarding `CC(=O)O[C@@]12CO[C@@H]1C[C@H](O)[C@@]1(C)C(=O)[C@H](O)C3=C(C)[C@@H](OC(=O)[C@H](O)[C@@H](NC(=O)OC(C)(C)C)c4ccccc4)C[C@@](O)([C@@H](OC(=O)c4ccccc4)[C@H]21)C3(C)C.O.O.O` [DOCETAXEL], the solubility in series [1], in series [5] and in series [7] was < 4 µg/mL in each case. Further, the figures for the concentration for 50% growth inhibition (GI50) in series [2], in series [6] and in [12] were 0.41 ng/mL, 14.9 ng/mL and 0.78 ng/mL, respectively. Also, the Mortality in series [3] and in [11] was 0 in each case. For the same molecule, the BWLmax in series [4] and in [9] was <0% each time. Further, the IR was determined as 6.2% in series [8] and 95.1% in series [10].
